Legend:
[1] = Lipophilicity, logD of compound; conditions: octanol/water
[2] = Inhibition of human electron transport chain complex 1 in human NCI-H1299 cells assessed as reduction in cellular ATP level measured after 24 hrs by CellTiter-Glo assay; assay type: cell-based
How it was run: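 ATP-dependent luciferase luminescence read in H1299 cells, first without (M1) and then after adding the complex II substrate succinate (M2), to separate complex I block from downstream respiratory-chain inhibition or uncoupling.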

[3] = Blood clearance in male Wistar rat at 0.3 to 5 mg/kg, iv and po by LC-MS/MS analysis; assay type: ADME, organism-based; conditions: dose 0.3-5 mg/kg
[4] = Metabolic stability in rat hepatocyte assessed as maximum bioavailability measured up to 90 mins by LC-MS/MS analysis; assay type: ADME; conditions: for Fh at 1.5 h: rat hepatocytes, read-out: Fmax
[5] = Inhibition of human electron transport chain complex 1 in human HCT-116 cells assessed as reduction in cellular ATP measured after 24 hrs by CellTiter-Glo assay; assay type: cell-based; conditions: HCT-116, 24 h
[6] = Inhibition of human electron transport chain complex 1 in dog A-72 cells assessed as reduction in cellular ATP measured after 24 hrs by CellTiter-Glo assay; assay type: cell-based; conditions: A-72, 24 h
[7] = Inhibition of human electron transport chain complex 1 in dog MDCK cells assessed as reduction in cellular ATP measured after 24 hrs by CellTiter-Glo assay; assay type: cell-based
[8] = Inhibition of human electron transport chain complex 1 in mouse 4T1 cells assessed as reduction in cellular ATP measured after 24 hrs by CellTiter-Glo assay; assay type: cell-based; conditions: 4T1, 24 h
[9] = Inhibition of human electron transport chain complex 1 in rat C6 cells assessed as reduction in cellular ATP measured after 24 hrs by CellTiter-Glo assay; assay type: cell-based; conditions: C6, 24 h
[10] = Half life in Wistar rat plasma at 0.4 mg/kg, iv by LC-MS/MS analysis; assay type: ADME, organism-based
[11] = Oral bioavailability in Wistar rat plasma at 0.8 mg/kg by LC-MS/MS analysis; assay type: ADME, organism-based
[12] = Volume of distribution at steady state in Wistar rat plasma at 0.4 mg/kg, iv by LC-MS/MS analysis; assay type: ADME, organism-based; conditions: read-out: Vdss
[13] = AUC in Wistar rat plasma at 0.8 mg/kg, po by LC-MS/MS analysis; assay type: ADME, organism-based; parameters: dose 0.8 mg/kg; conditions: in vivo
[14] = Inhibition of rat electron transport chain complex 1 assessed as reduction in cellular ATP measured after 24 hrs by celltiter-glo assay
[15] = Inhibition of dog electron transport chain complex 1 assessed as reduction in cellular ATP measured after 24 hrs by celltiter-glo assay; conditions: Canis lupus familiaris
[16] = Clearance in male Wistar rat blood at 0.4 mg/kg, iv by LC-MS/MS analysis
[17] = Plasma protein binding in mouse assessed as fraction unbound incubated for 6 to 8 hrs by LC-MS/MS analysis; assay type: ADME, cell-free; conditions: time 6-8 hrs
[18] = Inhibition of mouse electron transport chain complex 1 assessed as reduction in cellular ATP measured after 24 hrs by celltiter-glo assay

| SMILES | logD [1] | IC50 ([2]; Homo sapiens, NCI-H1299, 24 h) | also measured |
| --- | --- | --- | --- |
| c1ccc2oc(-c3csc(C4CCN(Cc5ncc[nH]5)CC4)n3)cc2c1 | 2.6 | 4000 nM | – |
| c1ccc2oc(-c3csc(C4CCN(Cc5cn6ccccc6n5)CC4)n3)cc2c1 | 2.9 | 340 nM | – |
| CCc1nccc(N2CCC(N3CCC(c4nc(-c5cc6ccccc6o5)cs4)CC3)C2=O)c1Cl (single isomer, unassigned; form 1) | 4.2 | – | clearance [3]: 45 mL/min/kg; Fh at 1.5 h [4]: 40%; IC50 ([2]; nci-h1299): 14 nM |
| c1ccc2oc(-c3csc(C4CCN(Cc5nc6ccccc6[nH]5)CC4)n3)cc2c1 | 3.4 | 200 nM | – |
| O=C(CN1CCC(c2nc(-c3cc4ccccc4o3)cs2)CC1)Nc1ccccc1 | – | 882 nM | – |
| c1ccc2oc(-c3csc(C4CCN(Cc5cn6ccncc6n5)CC4)n3)cc2c1 | 2.7 | 390 nM | – |
| CN(C(=O)CN1CCC(c2nc(-c3cc4ccccc4o3)cs2)CC1)c1ccncc1 | 3 | 96 nM | Fh at 1.5 h [4]: 10% |
| CC(C)(C(=O)Nc1cccc(F)c1)N1CCC(c2nc(-c3cc4ccccc4o3)cs2)CC1 | 5.7 | > 30000 nM | Fh at 1.5 h [4]: 55% |
| O=C(CN1CCC(c2nc(-c3cc4ccccc4o3)cs2)CC1)Nc1cccc(F)c1 | – | 420 nM | – |
| c1ccc(-c2c[nH]c(CN3CCC(c4nc(-c5cc6ccccc6o5)cs4)CC3)n2)cc1 | 3.7 | 860 nM | – |
| O=C(c1nc2ccccc2[nH]1)N1CCC(c2nc(-c3cc4ccccc4o3)cs2)CC1 | 4.3 | 3000 nM | – |
| CCc1nccc(N2CCC(N3CCC(c4nc(-c5cc6ccccc6o5)cs4)CC3)C2=O)c1Cl (single isomer, unassigned; form 2) | – | – | Fmax ([4]; hepatocytes, 1.5 h): 43%; IC50 ([2]; nci-h1299): 950 nM |
| O=C(CN1CCC(c2nc(-c3cc4ccccc4o3)cs2)CC1)Nc1cncs1 | – | 155 nM | – |
| Fc1ccc2cc(-c3csc(C4CCN(Cc5nc6ccccc6[nH]5)CC4)n3)oc2c1 | 3.5 | 500 nM | – |
| Cc1nsc(NC(=O)C(C)N2CCC(c3nc(-c4cc5ccccc5o4)cs3)CC2)c1Cl (racemic) | 5.6 | 77 nM | clearance [3]: 118 mL/min/kg; Fh at 1.5 h [4]: 61% |
| c1ccc2oc(-c3csc(C4CCN(c5nnc(-c6ccncc6)o5)CC4)n3)cc2c1 | 3.3 | 13400 nM | Fh at 1.5 h [4]: 44% |
| c1ccc2oc(-c3csc(C4CCN(Cc5nc6ccccc6o5)CC4)n3)cc2c1 | 4.6 | 1720 nM | – |
| Cn1c(CN2CCC(c3nc(-c4cc5ccccc5o4)cs3)CC2)nc2ccccc21 | 4.3 | 700 nM | – |
| c1ccc2oc(-c3csc(C4CCN(Cc5cn6ncccc6n5)CC4)n3)cc2c1 | 3.1 | 300 nM | – |
| CC(c1nc2ccccc2[nH]1)N1CCC(c2nc(-c3cc4ccccc4o3)cs2)CC1 (racemic) | 3.7 | 400 nM | – |
| c1ccc2oc(-c3csc(C4CCN(Cc5nc6ncncc6[nH]5)CC4)n3)cc2c1 | 2.6 | 80 nM | – |

| SMILES | logD [1] | IC50 ([2]; Homo sapiens, NCI-H1299, 24 h) | also measured |
| --- | --- | --- | --- |
| Fc1cnc2nc(CN3CCC(c4nc(-c5cc6ccccc6o5)cs4)CC3)[nH]c2c1 | 3.1 | 300 nM | – |
| c1ccc2oc(-c3csc(C4CCN(Cc5cn6cccnc6n5)CC4)n3)cc2c1 | 2.5 | 730 nM | – |
| O=C(CN1CCC(c2nc(-c3cc4ccccc4o3)cs2)CC1)Nc1cccc(C(F)(F)F)c1 | – | 3280 nM | – |
| Cc1nsc(NC(=O)CN2CCC(c3nc(-c4cc5ccccc5o4)cs3)CC2)c1Cl | 5.1 | 25 nM | IC50 [5]: 3.9 nM; IC50 [6]: 27 nM; clearance [3]: 163 mL/min/kg; IC50 [7]: 49 nM; IC50 [8]: 13 nM; Fh at 1.5 h [4]: 18%; IC50 [9]: 1.7 nM |
| Cn1c(-c2csc(C3CCN(Cc4nc5ccccc5[nH]4)CC3)n2)nc2ccccc21 | 2.5 | 20000 nM | – |
| c1ccc(-c2csc(C3CCN(Cc4nc5ccccc5[nH]4)CC3)n2)cc1 | 3 | 10000 nM | – |
| O=C(CN1CCC(c2nc(-c3cc4ccccc4o3)cs2)CC1)Nc1ccncc1 | – | 70 nM | – |
| c1ccc2[nH]c(CN3CCC(c4nc(-c5nc6ccccc6s5)cs4)CC3)nc2c1 | 3.1 | 710 nM | – |
| O=C(CN1CCC(c2nc(-c3cc4ccccc4o3)cs2)CC1)Nc1ccccc1F | – | 3240 nM | – |
| N#Cc1ccc2nc(CN3CCC(c4nc(-c5cc6ccccc6o5)cs4)CC3)[nH]c2c1 | 3.4 | 860 nM | – |
| CC(C)(c1nc2ccccc2[nH]1)N1CCC(c2nc(-c3cc4ccccc4o3)cs2)CC1 | 3.8 | 3000 nM | – |
| c1ccc2[nH]c(CN3CCC(c4nc(-c5cc6ncccc6o5)cs4)CC3)nc2c1 | 2.4 | 770 nM | – |
| CCc1nccc(NC(=O)CN2CCC(c3nc(-c4cc5ccccc5o4)cs3)CC2)c1Cl | – | 102 nM | – |
| CCn1c(CN2CCC(c3nc(-c4cc5ccccc5o4)cs3)CC2)nc2ccccc21 | 3.4 | > 30000 nM | – |
| c1coc(-c2csc(C3CCN(Cc4nc5ccccc5[nH]4)CC3)n2)c1 | 2.6 | > 30000 nM | – |
| Cc1ccnc2nc(CN3CCC(c4nc(-c5cc6ccccc6o5)cs4)CC3)[nH]c12 | 3 | 300 nM | – |
| c1ccc2oc(-c3csc(C4CCN(Cc5nc6ccccc6s5)CC4)n3)cc2c1 | 5.6 | 1760 nM | – |
| Fc1cccc2[nH]c(CN3CCC(c4nc(-c5cc6ccccc6o5)cs4)CC3)nc12 | 3.7 | 325 nM | clearance [3]: 18.3 mL/min/kg; Fh at 1.5 h [4]: 57% |
| c1ccc2oc(-c3csc(C4CCN(Cc5nc6cnccc6[nH]5)CC4)n3)cc2c1 | – | 38 nM | half-life [10]: 3.1 h; bioavailability [11]: 80%; Vd [12]: 3.2 L/kg; AUC [13]: 1 kg·h/L; IC50 [14]: 22 nM; IC50 [15]: 37 nM; clearance [16]: 20 mL/min/kg; Fu [17]: 0.59%; Fh at 1.5 h [4]: 63%; IC50 [18]: 26 nM |
| Cc1ccc2[nH]c(CN3CCC(c4nc(-c5cc6ccccc6o5)cs4)CC3)nc2n1 | 3 | 300 nM | – |
| N#Cc1ccc2oc(-c3csc(C4CCN(Cc5nc6ccccc6[nH]5)CC4)n3)cc2c1 | 3 | 2000 nM | – |

— ChEMBL document CHEMBL5046307 (ACS Med Chem Lett, 2022)
